Data as given in ChEMBL document CHEMBL5030567, “Macrocyclic Inhibitors of HGF-Activating Serine Proteases Overcome Resistance to Receptor Tyrosine Kinase Inhibitors and Block Lung Cancer Progression” (J Med Chem, 2021).
Converted amounts (≈) assume the structure as drawn. The source made the active and inactive calls. No cut-off for these calls is given here.

Legend:
HCC827 [1] = assay: Cytotoxicity against human HCC827 cells assessed as reduction in cell viability at 0.1 to 1 uM after 72 hrs in presence of pro-HGF by crystal violet staining based assay; conditions: dose 0.1-1 µM
[2] = Solubility of compound at pH 7.4; format: physicochemical; conditions: buffer
[3] = Toxicity in hHGF knock in NSG mouse xenografted with human NCI-H596 cells at 20 mg/kg, ip administered daily for 14 to 16 days; format: organism-based; conditions: in vivo, time 14-16 day
[4] = Stability in human plasma assessed as half life; format: ADME, cell-free
Serine protease hepsin [5] = molecular target: T1, Serine protease hepsin (Homo sapiens, UniProt P05981); assay: Inhibition of recombinant human C-terminal 10-His tagged hepsin (Arg45 to Leu417) expressed in mouse myeloma cells using Boc-QAR-AMC as substrate preincubated for 30 mins followed by substrate addition by fluorescence based assay; format: single protein
Procedure, shortened: (§1)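 Inhibitor in 11-point serial dilution (0-20 µM final, 2% DMSO) pre-incubated 30 min at room temperature with enzyme in TNC buffer (25 mM Tris, 150 mM NaCl, 5 mM CaCl2, 0.01% Triton X-100, pH 8). […] Hepsin activated beforehand 24 h at 37°C. Fluorescence ex 380/em 460 nm kinetic; four-parameter fit of velocities; mean of three experiments.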

HCC827 [6] = assay: Inhibition of pro-HGF stimulated wound healing in human HCC827 cells preincubated for 30 mins followed by pro-HGF stimulation and measured after 24 hrs by crystal violet staining based assay; format: functional, cell-based
Procedure, shortened: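 HCC827 monolayers grown to confluence, serum-starved overnight, then scratched. Cells were pre-incubated 30 min with inhibitor (10 µM) and stimulated with HGF or pro-HGF for 24 h. Wells stained with crystal violet to score closure. n=3; one-way ANOVA versus pro-HGF alone.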

HCC827 [7] = assay: Cytotoxicity against human HCC827 cells assessed as reduction in cell viability at 0.1 to 1 uM after 72 hrs by crystal violet staining based assay; conditions: dose 0.1-1 µM
[8] = Plasma protein binding in mouse assessed as unbound fraction; format: ADME, cell-free
[9] = Half life in mouse plasma at 20 mg/kg, ip; format: ADME, organism-based; conditions: in vivo, 20 mg/kg
[10] = Stability in mouse liver microsomes assessed as half life; format: ADME, Microsome
[11] = Stability in human liver microsomes assessed as half life; format: ADME, Microsome
[12] = Toxicity in NSG mouse assessed as body weight loss at 10 to 50 mg/kg, ip administered for 7 days; format: organism-based; conditions: in vivo, dose 10-50 mg/kg, time 7 day
[13] = Stability in mouse plasma assessed as half life; format: ADME, cell-free
NCI-H596 = assay: Antitumor activity against human NCI-H596 cells xenografted in hHGF knock in NSG mouse assessed as tumor growth inhibition at 20 mg/kg, ip administered daily for 14 to 16 days; format: functional, organism-based; conditions: time 14-16 day
[14] = molecular target: T2, Suppressor of tumorigenicity 14 protein (Homo sapiens) (UniProt Q9Y5Y6); assay: Inhibition of recombinant human N-terminal met-His6-tagged matriptase catalytic domain (Gly596 to Val855 residues) expressed in Escherichia coli mediated pro-HGF activation preincubated for 30 mins followed by pro-HGF addition and measured after 1 hr by immunoblotting analysis
T2 sequence (whole entry): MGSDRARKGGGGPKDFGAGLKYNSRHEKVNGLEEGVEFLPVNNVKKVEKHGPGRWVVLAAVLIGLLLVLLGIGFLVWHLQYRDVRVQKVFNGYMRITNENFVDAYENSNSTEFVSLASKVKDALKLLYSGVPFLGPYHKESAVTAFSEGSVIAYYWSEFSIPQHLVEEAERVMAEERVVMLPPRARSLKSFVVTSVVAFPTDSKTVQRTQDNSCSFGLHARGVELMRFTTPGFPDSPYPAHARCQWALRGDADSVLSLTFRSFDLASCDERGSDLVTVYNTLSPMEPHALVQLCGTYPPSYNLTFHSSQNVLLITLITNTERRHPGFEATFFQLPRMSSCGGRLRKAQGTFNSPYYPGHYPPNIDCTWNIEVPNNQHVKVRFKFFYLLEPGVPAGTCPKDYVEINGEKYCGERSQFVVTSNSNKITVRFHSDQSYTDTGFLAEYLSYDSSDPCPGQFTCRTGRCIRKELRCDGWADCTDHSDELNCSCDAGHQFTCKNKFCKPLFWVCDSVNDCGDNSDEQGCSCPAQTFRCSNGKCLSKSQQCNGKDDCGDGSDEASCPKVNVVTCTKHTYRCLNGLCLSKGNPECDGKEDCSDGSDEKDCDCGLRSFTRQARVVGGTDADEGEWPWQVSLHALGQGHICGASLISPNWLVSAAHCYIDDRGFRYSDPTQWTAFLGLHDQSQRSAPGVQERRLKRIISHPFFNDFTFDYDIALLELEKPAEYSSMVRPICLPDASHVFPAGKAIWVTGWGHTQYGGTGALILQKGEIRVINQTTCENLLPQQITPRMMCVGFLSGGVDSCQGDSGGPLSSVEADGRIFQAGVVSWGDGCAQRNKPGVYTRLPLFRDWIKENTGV
Procedure, shortened: (§2)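 Recombinant pro-HGF (10 ng) incubated one hour with matriptase (1 nM), hepsin (10 nM) or HGFA (5 nM), with or without inhibitor. Processing detected by immunoblot with a polyclonal antibody recognizing pro-HGF and the HGF alpha and beta chains; active HGF served as positive control.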

Serine protease hepsin [15] = molecular target: T1, Serine protease hepsin; assay: Inhibition of recombinant human C-terminal 10-His tagged hepsin (Arg45 to Leu417) expressed in mouse myeloma cells mediated pro-HGF activation preincubated for 30 mins followed by pro-HGF addition and measured after 1 hr by immunoblotting analysis
Procedure, shortened: as §2

EBC-1 = assay: Cytotoxicity against human EBC-1 cells assessed as reduction in cell viability preincubated with compound and pro-HGF for 24 hrs followed by JNJ-38877605 addition and measured after 48 hrs by CellTiter-Glo assay; format: functional, cell-based; conditions: time 72.0 hrs
Procedure, shortened: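 EBC-1 cells pre-incubated 24 h with pro-HGF (100 ng/ml) with or without compound (1 µM), then given MET kinase inhibitor JNJ-38877605 (25 nM). Viability read by CellTiter-Glo after 48 h. Means±S.E.M., n=3; one-way ANOVA with Dunnett's test.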

[16] = Acute toxicity in NSG mouse at 10 to 50 mg/kg, ip administered for 7 days; format: organism-based; conditions: in vivo, dose 10-50 mg/kg, time 7 day
[17] = Toxicity in NSG mouse at 20 mg/kg, ip administered daily for 7 days; format: organism-based; conditions: in vivo, time 7 day
[18] = molecular target: T3, Suppressor of tumorigenicity 14 protein (Homo sapiens, UniProt Q9Y5Y6); assay: Inhibition of recombinant human N-terminal met-His6-tagged matriptase catalytic domain (Gly596 to Val855 residues) expressed in Escherichia coli using Boc-QAR-AMC as substrate preincubated for 30 mins followed by substrate addition by fluorescence based assay
T3 sequence (Q9Y5Y6 whole entry): T2 sequence (whole entry)
Procedure, shortened: as §1

[19] = molecular target: T4, Hepatocyte growth factor activator serine protease (Homo sapiens) (UniProt Q04756); assay: Inhibition of recombinant human HGFA serine protease domain mediated pro-HGF activation preincubated for 30 mins followed by pro-HGF addition and measured after 1 hr by immunoblotting analysis
T4 sequence (whole entry): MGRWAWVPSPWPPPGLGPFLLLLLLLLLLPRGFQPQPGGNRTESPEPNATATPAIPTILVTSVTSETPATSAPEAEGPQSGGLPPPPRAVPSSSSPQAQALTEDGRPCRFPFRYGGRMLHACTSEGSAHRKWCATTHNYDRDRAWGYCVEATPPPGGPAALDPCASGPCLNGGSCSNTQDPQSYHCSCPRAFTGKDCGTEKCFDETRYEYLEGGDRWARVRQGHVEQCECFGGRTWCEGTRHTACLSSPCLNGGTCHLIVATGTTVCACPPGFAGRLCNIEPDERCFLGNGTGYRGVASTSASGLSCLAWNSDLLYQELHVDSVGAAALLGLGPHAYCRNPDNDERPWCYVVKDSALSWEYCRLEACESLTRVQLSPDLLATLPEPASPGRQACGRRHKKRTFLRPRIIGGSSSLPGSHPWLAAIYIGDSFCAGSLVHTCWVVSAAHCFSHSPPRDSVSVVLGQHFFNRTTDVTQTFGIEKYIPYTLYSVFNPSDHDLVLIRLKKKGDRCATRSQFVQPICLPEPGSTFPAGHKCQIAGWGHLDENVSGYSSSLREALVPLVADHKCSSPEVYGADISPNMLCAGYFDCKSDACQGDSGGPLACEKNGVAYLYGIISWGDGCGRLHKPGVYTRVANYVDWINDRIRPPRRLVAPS
Procedure, shortened: as §2

T1 sequence (P05981 1-162 limits assumed): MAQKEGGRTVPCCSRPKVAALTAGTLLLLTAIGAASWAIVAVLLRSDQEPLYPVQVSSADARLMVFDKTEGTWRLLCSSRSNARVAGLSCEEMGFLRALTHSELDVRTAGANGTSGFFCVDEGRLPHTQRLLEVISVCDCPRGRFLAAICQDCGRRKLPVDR
T1 sequence (P05981 163-417 limits assumed): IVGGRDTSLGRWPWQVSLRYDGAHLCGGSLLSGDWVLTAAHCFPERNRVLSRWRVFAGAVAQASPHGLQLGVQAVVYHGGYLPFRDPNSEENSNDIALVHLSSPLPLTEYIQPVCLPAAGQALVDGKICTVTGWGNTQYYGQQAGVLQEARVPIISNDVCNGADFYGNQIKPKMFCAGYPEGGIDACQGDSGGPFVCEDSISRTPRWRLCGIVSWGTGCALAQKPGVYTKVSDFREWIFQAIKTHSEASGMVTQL

## CC(=O)N[C@H]1CC(=O)NCCCC[C@@H](C(=O)N[C@@H](CCCNC(=N)N)C(=O)c2nc3ccccc3s2)NC(=O)[C@H](CC(C)C)NC1=O
HCC827 [1]
  Activity: Active
[2]
  solubility: 11 µM (≈ 7.39 µg/mL)
[3]
  Activity: Non-Toxic
[4]
  t1/2: > 4.82 h
Serine protease hepsin [5]
  IC50: 11 nM
HCC827 [6]
  inhibition: Active
HCC827 [7]
  Activity: inactive
[8]
  fraction unbound: 0.286
[9]
  t1/2: 8.7 h
[10]
  t1/2: > 2.42 h
[11]
  t1/2: > 2.42 h
[12]
  Activity: Non-Toxic
[13]
  t1/2: 3.7 h
NCI-H596
  Activity: Active
[14]
  inhibition: Active
Serine protease hepsin [15]
  inhibition: Active
EBC-1
  Activity: Active
[16]
  Activity: Non-Toxic
[17]
  Activity: Non-Toxic
[18]
  IC50: 2.2 nM
[19]
  inhibition: inactive
